Laboratory results taken from ChEMBL document CHEMBL1926562, “Design, synthesis and biological activity of sphingosine kinase 2 selective inhibitors” (Bioorg Med Chem, 2012).
Active and inactive are the calls of the source. The calls are words filed in the database; no cut-off is given here.

Experiments:
Sphingosine kinase 1 [1] = target: T1, Sphingosine kinase 1 (Homo sapiens, UniProt Q9NYA1); assay: Inhibition of human SphK1 expressed in baculovirus infected Sf9 insect cells assessed as remaining activity using sphingosine and [gamma-(32)P]-ATP as substrate at 100 uM by scintillation proximity counting
Method in brief: (§1)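 Enzyme source: supernatant (10,000×g) of homogenized Sf9 cells infected with recombinant virus for 72 h, 2-3 μg protein per reaction. Sphingosine substrate at 10 μM for SphK1 and 5 μM for SphK2. Initial screen used inhibitor at 100 μM, with some compounds at 10 μM. Read-out is percent of remaining kinase activity, averaged over three experiments.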

[2] = target: T2, Sphingosine kinase 2 (Mus musculus) (UniProt Q9JIA7); assay: Inhibition of mouse SphK2 expressed in baculovirus infected Sf9 insect cells assessed as remaining activity using sphingosine and [gamma-(32)P]-ATP at 100 uM by scintillation proximity counting; method in brief: as §1
T2 sequence (whole entry): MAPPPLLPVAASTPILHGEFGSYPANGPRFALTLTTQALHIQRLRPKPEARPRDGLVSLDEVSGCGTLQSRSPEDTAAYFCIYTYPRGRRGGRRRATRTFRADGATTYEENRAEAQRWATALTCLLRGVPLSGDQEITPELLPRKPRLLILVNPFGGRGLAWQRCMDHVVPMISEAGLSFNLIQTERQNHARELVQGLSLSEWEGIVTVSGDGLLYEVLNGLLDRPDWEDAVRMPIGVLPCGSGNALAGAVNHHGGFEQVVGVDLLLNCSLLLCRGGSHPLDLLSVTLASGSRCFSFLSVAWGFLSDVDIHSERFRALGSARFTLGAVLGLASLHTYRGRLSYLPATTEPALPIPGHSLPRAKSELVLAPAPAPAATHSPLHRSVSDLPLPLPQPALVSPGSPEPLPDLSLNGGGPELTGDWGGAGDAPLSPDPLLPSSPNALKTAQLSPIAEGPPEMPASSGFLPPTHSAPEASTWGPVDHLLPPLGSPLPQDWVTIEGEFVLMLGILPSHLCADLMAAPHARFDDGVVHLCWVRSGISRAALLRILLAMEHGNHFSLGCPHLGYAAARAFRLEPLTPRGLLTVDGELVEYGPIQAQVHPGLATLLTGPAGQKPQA

Sphingosine kinase 1 [3] = target: T1, Sphingosine kinase 1; assay: Inhibition of human SphK1 expressed in baculovirus infected Sf9 insect cells using sphingosine and [gamma-(32)P]-ATP by scintillation proximity assay
Method in brief: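 Ki calculated as Ki = [I]/(K′m/Km – 1), using a sphingosine Km of 10 μM for SphK1 and 5 μM for SphK2. Enzyme came from infected Sf9 cell extract (10,000×g supernatant, 2-3 μg protein).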

Sphingosine kinase 2 = target: T3, Sphingosine kinase 2 (Mus musculus, UniProt Q9JIA7); assay: Inhibition of mouse SphK2 expressed in baculovirus infected Sf9 insect cells using sphingosine and [gamma-(32)P]-ATP by scintillation proximity assay
T3 sequence (Q9JIA7 whole entry): T2 sequence (whole entry)

[4] = target: T4, Sphingosine kinase 2 (Homo sapiens) (UniProt Q9NRA0); assay: Inhibition of SphK2 in human U937 cells assessed as change in S1P level by LC/MS analysis; type: cell-based; conditions: U-937
T4 sequence (whole entry): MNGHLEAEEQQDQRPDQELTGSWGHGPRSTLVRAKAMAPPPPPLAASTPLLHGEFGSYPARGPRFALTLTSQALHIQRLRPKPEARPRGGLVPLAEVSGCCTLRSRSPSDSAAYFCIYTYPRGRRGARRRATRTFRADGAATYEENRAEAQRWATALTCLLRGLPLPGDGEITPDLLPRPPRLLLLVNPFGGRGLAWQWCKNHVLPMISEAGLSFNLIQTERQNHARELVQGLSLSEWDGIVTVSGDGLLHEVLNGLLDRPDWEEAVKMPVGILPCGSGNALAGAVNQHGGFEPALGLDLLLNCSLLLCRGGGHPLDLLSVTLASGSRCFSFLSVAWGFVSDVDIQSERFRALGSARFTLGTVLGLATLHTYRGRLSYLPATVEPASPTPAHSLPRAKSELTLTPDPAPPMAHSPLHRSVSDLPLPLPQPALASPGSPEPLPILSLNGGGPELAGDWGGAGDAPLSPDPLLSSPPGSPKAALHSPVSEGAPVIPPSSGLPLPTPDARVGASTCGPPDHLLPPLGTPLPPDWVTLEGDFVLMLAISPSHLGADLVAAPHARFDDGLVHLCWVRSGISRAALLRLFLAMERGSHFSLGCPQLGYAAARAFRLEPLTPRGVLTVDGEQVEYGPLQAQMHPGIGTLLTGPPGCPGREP
Method in brief: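 U937 cells were treated with inhibitor, and S1P levels were measured by LC/MS.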

[5] = target: T4, Sphingosine kinase 2 (Homo sapiens); assay: Inhibition of SphK2 in human U937 cells using FTY720 as substrate assessed as decrease in phosphorylated FTY720 at 10 uM after 2 hrs by LC/MS analysis; type: cell-based; conditions: U-937
Method in brief: (§2)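 Cultured U937 cells were given FTY720 plus 10 μM inhibitor for 2 h, then pelleted by centrifugation. FTY720 and FTY720-P in the cell pellet were measured by LC/MS (C18 reverse phase, water/methanol/formic acid gradient) and reported as moles per million cells. Values are means ± SD of three independent experiments, with significance by unpaired two-tailed t-test.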

[6] = target: T4, Sphingosine kinase 2 (Homo sapiens); assay: Inhibition of SphK2 in human U937 cells using FTY720 as substrate assessed as accumulation of FTY720 at 10 uM after 2 hrs by LC/MS analysis; type: cell-based; conditions: U-937; method in brief: as §2
[7] = target: T4, Sphingosine kinase 2 (Homo sapiens); assay: Inhibition of SphK2 in human U937 cells assessed as decrease in Akt phosphorylation after 16 hrs by Western blot analysis; type: cell-based; conditions: U-937
Method in brief: (§3)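 U937 cells were incubated with a range of inhibitor concentrations for 16 h, then washed with PBS and Dounce-lysed. Equal protein amounts were run on 10% SDS–PAGE and blotted to nitrocellulose. Blots were blocked in 5% milk/TBS-Tween, probed with antibodies to ERK, p-ERK, Akt, p-Akt and β-actin (1:1000, 1 h), then HRP anti-IgG (1:2000). PD098059 (10 μM) served as ERK-phosphorylation control.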

[8] = target: T4, Sphingosine kinase 2 (Homo sapiens); assay: Inhibition of SphK2 in human U937 cells assessed as decrease in ERK phosphorylation after 16 hrs by Western blot analysis; type: cell-based; conditions: U-937; method in brief: as §3
[9] = Selectivity ratio of Ki/Km for human SphK1 to Ki/Km for mouse SphK2
Method in brief: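 Selectivity calculated as (Ki/Km)SphK1 divided by (Ki/Km)SphK2, with sphingosine Km taken as 10 μM for SphK1 and 5 μM for SphK2.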

T1 sequence (Q9NYA1 whole entry): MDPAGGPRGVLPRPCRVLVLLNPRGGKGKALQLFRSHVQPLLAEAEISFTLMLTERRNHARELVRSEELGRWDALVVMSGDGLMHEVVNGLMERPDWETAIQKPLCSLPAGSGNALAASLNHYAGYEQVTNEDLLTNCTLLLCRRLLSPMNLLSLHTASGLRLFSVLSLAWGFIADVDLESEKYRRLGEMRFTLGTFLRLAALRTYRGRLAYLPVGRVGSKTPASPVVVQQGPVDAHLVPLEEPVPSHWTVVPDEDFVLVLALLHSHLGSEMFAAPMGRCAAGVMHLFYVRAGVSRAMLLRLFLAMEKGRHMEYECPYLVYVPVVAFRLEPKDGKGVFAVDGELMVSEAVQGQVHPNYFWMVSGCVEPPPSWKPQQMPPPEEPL

Q: For `CCCCCCCCc1ccc([C@H]2CC[C@H]([N+](C)(C)CCC)CC2)cc1`, which Activity (Sphingosine kinase 1 [1]) is on record?
A: 5.3%

Q: What about the Activity [2] of the same compound?
A: 7.2%

Q: And the Ki (Sphingosine kinase 1 [3])?
A: 47 µM

Q: What about the Ki (Sphingosine kinase 2) of the same compound?
A: 8 µM

Q: What about the inhibition [4] of the same compound?
A: inactive

Q: What about the inhibition [5] of the same compound?
A: Active

Q: And the inhibition [6]?
A: Active

Q: And the inhibition [7]?
A: Dose-dependent effect

Q: And the inhibition [8]?
A: Dose-dependent effect

Q: And the Selectivity ratio [9]?
A: 2.94

Q: What does the source list for `CCCCCCCCc1ccc([C@H]2CC[C@H]([N+](C)(C)C)CC2)cc1`?
A: Activity (Sphingosine kinase 1 [1]): 10.2%; Activity [2]: 4%; Ki (Sphingosine kinase 1 [3]): 60 µM; Ki (Sphingosine kinase 2): 8 µM; inhibition [4]: inactive; inhibition [5]: Active; inhibition [6]: Active; inhibition [7]: Dose-dependent effect; inhibition [8]: Dose-dependent effect; Selectivity ratio [9]: 3.75
